In ChEMBL document CHEMBL4828712, “Design of gp120 HIV-1 entry inhibitors by scaffold hopping via isosteric replacements” (Eur J Med Chem, 2021) one finds CC50, IC50 and inhibition data, which are given here for 31 compounds.

Activity calls are given as the source filed them. The rule behind the calls is not given here.

The nature of data set [1]: Cytotoxicity against CD4-negative dog Cf2Th-CCR5 cells assessed as reduction in cell viability incubated for 3 days by XTT assay. Format: cell-based, Canis lupus familiaris. Particulars: time 3 day; for CC50: cf2th-ccr5, 72 h. The method, boiled down:
(§1)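 Viability read by the colorimetric XTT method in the stated cell line, run alongside the antiviral assays on the same cells; CC50 calculated from the viability data; values reported as mean ± standard deviation.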
In general terms: Tetrazolium dyes change colour on reduction, which living cells bring about.

The nature of data set [2]: Cytotoxicity against human U87/CD4/CCR5 cells assessed as reduction in cell viability incubated for 3 days by XTT assay. Format: cell-based. The note with it: time 3 day; for CC50 at 72 h: U87/CD4/CCR5 cells. The method, boiled down: as §1
Data set [3] can be described thus: (§2) Cytotoxicity against human TZM-bl cells assessed as reduction in cell viability incubated for 3 days by XTT assay. Format: cell-based. Particulars: TZM-bl cells, time 3 day.
Data set [4] has as its target Human immunodeficiency virus type 1 reverse transcriptase (Human immunodeficiency virus 1, UniProt Q72547). The data set can be described thus: Inhibition of recombinant HIV1 reverse transcriptase by colorimetric assay.
Data set [5] can be described thus: Inhibition of glycoprotein in VSV-G pseudotyped MLV virus infected in human U87/CD4/CCR5 cells assessed as inhibition of viral infection pretreated for 30 mins before viral infection and measured after 3 days by luciferase based single cycle infection assay. Format: cell-based. The note with it: Murine leukemia virus. The method, boiled down: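 Specificity counter-screen in which U87-CD4-CCR5 cells are infected with the luciferase-reporter control pseudovirus MLV-GP/VSV-G/Luc; IC50 is derived from inhibition of infection.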

A short description of data set [6]: Inhibition of gp120 in HIV-1 NL4-3 HXB-2-Luc pseudotyped virus infected in human TZM-bl cells assessed as reduction in viral infection pretreated for 30 mins before viral infection and measured after 3 days by luciferase based single cycle infection assay. It is filed as cell-based, HIV-1 M:B_HXB2R. Particulars: Human immunodeficiency virus 1, NL4-3, TZM-bl. The essentials: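 Single-cycle infection of TZM-bl cells with the HIV-1 NL4-3-HXB2-Luc pseudotyped virus bearing Env of lab-adapted HIV-1 HXB-2 (CXCR4-tropic), with luciferase read-out.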

Data set [7] deals with Envelope glycoprotein gp160 (Human immunodeficiency virus 1) (UniProt Q6QLK5). The data set can be described thus: Inhibition of gp120 in HIV-1 ADA infected in CD4-negative dog Cf2Th-CCR5 cells assessed as antagonism of viral entry by measuring inhibition of viral infection at 20 to 60 uM pretreated for 30 mins before viral infection and incubated for 48 hrs by luciferase assay. Format: cell-based. Particulars: dose 20-60 µM, time 48.5 hrs. The method, boiled down:
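CD4-negative Cf2Th-CCR5 cells infected with a luciferase-expressing recombinant CD4-dependent HIV-1 ADA pseudovirus under escalating compound concentrations. Read-out is relative infectivity: infection with compound divided by infection without compound. Three independent experiments, each run in triplicate.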

Data set [8] deals with TZM. Described as §2. It is filed as cell-based. The note with it: tzm, 72 h, time 3 day.

Sequence of Envelope glycoprotein gp160 (Human immunodeficiency virus 1) (Q6QLK5 1-814): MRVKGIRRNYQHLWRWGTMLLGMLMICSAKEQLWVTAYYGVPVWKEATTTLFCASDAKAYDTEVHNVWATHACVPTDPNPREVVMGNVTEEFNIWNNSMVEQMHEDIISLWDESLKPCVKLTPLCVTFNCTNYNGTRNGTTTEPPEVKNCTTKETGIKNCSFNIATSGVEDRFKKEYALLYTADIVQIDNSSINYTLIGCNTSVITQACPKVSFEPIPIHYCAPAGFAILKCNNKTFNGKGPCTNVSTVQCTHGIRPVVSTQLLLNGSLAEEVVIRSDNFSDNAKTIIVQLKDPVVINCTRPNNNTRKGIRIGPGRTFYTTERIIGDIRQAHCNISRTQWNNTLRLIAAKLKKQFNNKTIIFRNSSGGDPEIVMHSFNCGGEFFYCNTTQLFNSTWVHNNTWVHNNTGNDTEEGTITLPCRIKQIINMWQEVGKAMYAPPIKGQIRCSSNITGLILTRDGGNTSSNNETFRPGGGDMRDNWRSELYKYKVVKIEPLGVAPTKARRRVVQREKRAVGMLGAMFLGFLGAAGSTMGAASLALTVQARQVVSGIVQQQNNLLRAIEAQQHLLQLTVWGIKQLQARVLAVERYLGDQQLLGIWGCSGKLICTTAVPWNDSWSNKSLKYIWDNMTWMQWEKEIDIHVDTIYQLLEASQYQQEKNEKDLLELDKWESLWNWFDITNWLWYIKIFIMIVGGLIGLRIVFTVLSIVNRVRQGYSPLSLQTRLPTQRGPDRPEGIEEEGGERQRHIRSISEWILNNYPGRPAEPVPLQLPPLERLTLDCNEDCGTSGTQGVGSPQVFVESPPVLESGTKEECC

What is called CC50 is the concentration that lowers cell viability or growth by half. The term IC50 denotes the concentration that gives 50% inhibition. `NC[C@@H](NC(=O)c1ccc(-c2ccc(Cl)cc2)[nH]1)c1nccs1`: the CC50 at 72 h in data set [1] (CD4-negative Cf2Th-CCR5 cells) is 24.7 µM; in data set [2], 45.5 µM; in data set [3] it was 38.9 µM. Also, the IC50 turned out to be 31 µM in data set [4], 12 µM in data set [5] and 2.4 µM in data set [6]. Further, the inhibition result in data set [7] is “Active”.

`CC1(C)CC(NC(=O)C(=O)Nc2ccc(Cl)cc2)CC(C)(C)N1`: in data set [1], the half-maximal cytotoxic concentration (CC50) is more than 60 µM. In addition, in data set [3], the CC50 at 72 h worked out at 60 µM. Besides, the IC50 was more than 300 µM in data set [4] and 6.9 µM in data set [6].

With `Cc1nc([C@@H](CN)NC(=O)C(=O)Nc2ccc(Cl)cc2)sc1CO`, the CC50 at 72 h in data set [3] was more than 54 µM. In addition, in data set [6], the half-maximal inhibitory concentration (IC50) was more than 27 µM.

With `Cc1nc([C@H](CN)NC(=O)c2cc3cc(Cl)ccc3[nH]2)sc1CO`, the CC50 at 72 h in data set [3] is more than 55 µM. In data set [6], the IC50 was 50 µM.

As for `NC[C@@H](NC(=O)C(=O)NCc1ccc(Cl)c(F)c1)c1ncc(CO)s1`, the CC50 at 72 h in data set [3] is more than 77.6 µM. Also, the IC50 in data set [6] was more than 15 µM.

For `NC[C@H](NC(=O)c1ccc(OCC2CCCCC2)cc1)c1ncc(CO)s1`, in data set [3], the cytotoxic concentration (CC50) at 72 h stood at 26.5 µM. For the same compound, in data set [6], the IC50 was more than 15 µM.

As for `NC[C@@H](NC(=O)CNCc1ccc(Cl)cc1)c1ncc(CO)s1`, the CC50 at 72 h in data set [3] was more than 70 µM. The half-inhibitory concentration (IC50) in data set [6] was more than 23.4 µM.

Regarding `NC[C@@H](NC(=O)c1ccc(C2CCCCC2)[nH]1)c1ncc(CO)s1`, the CC50 at 72 h in data set [3] is more than 57 µM. Further, the 50% inhibitory concentration (IC50) in data set [6] is more than 17 µM.

As to `NC[C@H](NC(=O)Cc1ccc(OCC2CCCCC2)cc1)c1ncc(CO)s1`, the 50% cytotoxic concentration (CC50) at 72 h in data set [3] was found to be 47.5 µM. In addition, the IC50 in data set [6] is more than 25 µM.

For the compound `NC[C@H](NC(=O)CNCc1ccc(Cl)cc1)c1ncc(CO)s1`, in data set [3], the CC50 at 72 h is more than 70 µM. In addition, the IC50 in data set [6] was more than 23.4 µM.

For the compound `Cc1nc([C@H](CN)NC(=O)C(=O)Nc2ccc(Cl)cc2)sc1CO`, the CC50 at 72 h in data set [3] is more than 54 µM. Besides, the IC50 in data set [6] is more than 27 µM.

For the compound `Cc1cc(-c2ccc(C(F)(F)F)cn2)[nH]c1C(=O)NC(CN)c1ncc(CO)s1` (stereo not given), the CC50 in data set [1] was more than 47 µM. In addition, in data set [7], the inhibition result was “Active”.

Regarding `NC[C@H](NC(=O)c1ccc(-c2ccc(Cl)cc2)[nH]1)c1nccs1`, the half-maximal cytotoxic concentration (CC50) at 72 h in data set [2] is 59.1 µM; in data set [3], 36.5 µM. Further, the IC50 is 18.9 µM in data set [4], 16.2 µM in data set [5] and 1 µM in data set [6].

For the compound `NC[C@@H](NC(=O)c1ccc(OCC2CCCCC2)cc1)c1ncc(CO)s1`, the CC50 at 72 h in data set [3] is 28.2 µM. In data set [6], the concentration for half-maximal inhibition (IC50) is more than 15 µM.

For `Cc1nc([C@@H](CCN)NC(=O)C(=O)Nc2ccc(Cl)cc2)sc1CO`, the CC50 at 72 h in data set [3] was not below 46.6 µM. For the same compound, the IC50 in data set [6] was found to be 10.6 µM.

For `NCCNC(=O)c1ccc(-c2ccc(Cl)c(F)c2)[nH]1`, the CC50 in data set [8] is 17.8 µM. The IC50 in data set [6] amounted to 3.3 µM.

`Cc1nc([C@H](CCN)NC(=O)C(=O)Nc2ccc(Cl)cc2)sc1CO`: the CC50 at 72 h in data set [3] is not below 38.3 µM. Also, the 50% inhibitory concentration (IC50) in data set [6] is not below 14.7 µM.

For the compound `O=C(N[C@H](CC1CCNCC1)c1nc(CO)cs1)c1ccc(-c2ccc(C(F)(F)F)cc2)[nH]1`, the CC50 at 72 h in data set [3] is more than 40 µM. Also, the concentration for half-maximal inhibition (IC50) in data set [6] was more than 12.5 µM.

For `NC[C@@H](NC(=O)c1ccc(NCC2CCCCC2)cc1)c1ncc(CO)s1`, the CC50 at 72 h in data set [3] is 56.5 µM. In data set [6], the 50% inhibitory concentration (IC50) is more than 15 µM.

For the compound `Cc1nc([C@H](CN)NC(=O)c2cc3ccccc3[nH]2)sc1CO`, the CC50 at 72 h in data set [3] was more than 60 µM. Further, the IC50 in data set [6] is more than 60 µM.

`NC[C@@H](NC(=O)Cc1ccc(OCC2CCCCC2)cc1)c1ncc(CO)s1`: the CC50 at 72 h in data set [3] was determined as 27.9 µM. The 50% inhibitory concentration (IC50) in data set [6] was more than 25 µM.

For `NC[C@H](NC(=O)c1ccc(NCC2CCCCC2)cc1)c1ncc(CO)s1`, the 50% cytotoxic concentration (CC50) at 72 h in data set [3] is 56.5 µM. Moreover, in data set [6], the IC50 is more than 15 µM.

For the compound `NC[C@H](NC(=O)C(=O)NCc1ccc(Cl)c(F)c1)c1ncc(CO)s1`, in data set [3], the cytotoxic concentration (CC50) at 72 h was more than 77.6 µM. For the same compound, in data set [6], the IC50 is more than 15 µM.

Turning to `Cc1nc([C@@H](CN)NC(=O)c2cc3ccccc3[nH]2)sc1CO`, the CC50 at 72 h in data set [3] is more than 60 µM. For the same compound, the half-inhibitory concentration (IC50) in data set [6] was more than 60 µM.

As to `Cc1nc([C@@H](CN)NC(=O)NC(=O)c2ccc(Cl)cc2)sc1CO`, the CC50 at 72 h in data set [3] was more than 54 µM. In data set [6], the half-maximal inhibitory concentration (IC50) is more than 54 µM.

In the case of `O=C(NC1(c2nc(CO)cs2)CCNCC1)c1ccc(-c2ccc(C(F)(F)F)cc2)[nH]1`, the CC50 was found to be 57.7 µM in data set [2] (u87/cd4/ccr5, 72 h) and 33.7 µM in data set [8]. Besides, the values for the half-inhibitory concentration (IC50) in data set [4], in data set [5] and in data set [6] were 1.7 µM, 6.2 µM and 5 µM, respectively.

For the compound `Cc1nc([C@H](CN)NC(=O)NC(=O)c2ccc(Cl)cc2)sc1CO`, the 50% cytotoxic concentration (CC50) at 72 h in data set [3] is more than 54 µM. Besides, the IC50 in data set [6] is more than 54 µM.

With `O=C(NC1CCNCC1)c1ccc(-c2ccc(Cl)c(F)c2)[nH]1`, the 50% cytotoxic concentration (CC50) at 72 h in data set [3] was found to be 9.7 µM. Also, the IC50 in data set [6] is 4.9 µM.

For `NC[C@H](NC(=O)c1ccc(C2CCCCC2)[nH]1)c1ncc(CO)s1`, the CC50 at 72 h in data set [3] was more than 57 µM. In addition, the IC50 in data set [6] was more than 17 µM.

Regarding `Cc1nc([C@@H](CN)NC(=O)c2cc3cc(Cl)ccc3[nH]2)sc1CO`, in data set [3], the 50% cytotoxic concentration (CC50) at 72 h stood at 47 µM. The IC50 in data set [6] was more than 40 µM.

On to `O=C(N[C@@H](CC1CCNCC1)c1nc(CO)cs1)c1ccc(-c2ccc(C(F)(F)F)cc2)[nH]1`, for which, in data set [3], the 50% cytotoxic concentration (CC50) at 72 h is more than 40 µM. For the same compound, the IC50 in data set [6] is more than 12.5 µM.
